ChEMBL document CHEMBL1154801, “Novel phosphoramidates with porphine and nitrogenous drug: one-pot synthesis and orientation to cancer cells” (Eur J Med Chem, 2010)

Tests used:
Bel-7402 = test: Cytotoxicity against human Bel7402 cells after 48 hrs in the dark by MTT assay; type: functional, cell-based; conditions: Bel-7402, 48 h
Procedure, shortened: (§1)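 Cells seeded at 5000 per well and left to attach overnight. Compounds were taken from 50 mM DMSO stocks and diluted to final concentrations of 2.5–100 μM. Cells were exposed for 48 h in the dark, then given MTT (5 mg/mL in PBS) for 3 h. Formazan was dissolved in DMSO and absorbance read at 570 nm. The 50% cell-death concentration (IC50) was determined.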

[1] = Cytotoxicity against human L02 cells after 48 hrs in the dark by MTT assay; type: cell-based; conditions: l02, 48 h; procedure, shortened: as §1

| Compound | IC50 (Bel-7402) | Activity [1] |
| --- | --- | --- |
| O=P(NCCCl)(NCCCl)Oc1ccc(-c2c3nc(c(-c4ccc(Cl)cc4)c4ccc([nH]4)c(-c4ccc(Cl)cc4)c4nc(c(-c5ccc(Cl)cc5)c5ccc2[nH]5)C=C4)C=C3)cc1 | 20.3 µM | Non-toxic |
| O=Cc1ccc(OP(=O)(NCCCl)NCCCl)cc1 | > 150 µM | Toxic |
| O=P(NCCCl)(NCCCl)Oc1ccc(-c2c3nc(c(-c4ccccc4)c4ccc([nH]4)c(-c4ccccc4)c4nc(c(-c5ccccc5)c5ccc2[nH]5)C=C4)C=C3)cc1 | 14.4 µM | Non-toxic |
| COc1ccc(-c2c3nc(c(-c4ccc(OC)cc4)c4ccc([nH]4)c(-c4ccc(OP(=O)(NCCCl)NCCCl)cc4)c4nc(c(-c5ccc(OC)cc5)c5ccc2[nH]5)C=C4)C=C3)cc1 | 17.3 µM | Non-toxic |
| Cc1ccc(-c2c3nc(c(-c4ccc(C)cc4)c4ccc([nH]4)c(-c4ccc(OP(=O)(NCCCl)NCCCl)cc4)c4nc(c(-c5ccc(C)cc5)c5ccc2[nH]5)C=C4)C=C3)cc1 | 11.4 µM | Non-toxic |
| O=P(NCCCl)(NCCCl)Oc1ccc(-c2c3nc(c(-c4ccc(Br)cc4)c4ccc([nH]4)c(-c4ccc(Br)cc4)c4nc(c(-c5ccc(Br)cc5)c5ccc2[nH]5)C=C4)C=C3)cc1 | 8.41 µM | Non-toxic |
| CC1=C(CCC(=O)O)c2cc3[nH]c(cc4nc(cc5[nH]c(cc1n2)c(C)c5C(C)O)C(C)=C4C(C)O)c(C)c3CCC(=O)O (stereo not drawn) | 8.93 µM | – |
